Bioassay records deposited in PubChem BioAssay by The Scripps Research Institute Molecular Screening Center.
PRMT1 inh: PRMT1 methyltransferase inhibitors, primary screen, biochemical, fluorescence polarization. recombinant PRMT1, activity-based probe fluorescence polarization. inhibition, % at 2.79 µM. actives 1.3% (n = 370,000);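 active = inhibition above about 21% made by adding two undisclosed values, limit read from the data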
UHRF1 MBD2 ctr: UHRF1 methylated DNA binding inhibitors, primary screen, counter-screen for MBD2 inhibitor project, biochemical, TR-FRET, human UHRF1, single concentration; UHRF1 binding to methylated oligo; inhibition, % at 4.4 µM; actives 0.75% (n = 370,000); in the data active = inhibition above about 21%;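 note: UHRF1 SRA domain binding a hemimethylated CpG hairpin DNA probe; 0% = median of test compound wells and 100% = reference inhibitor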
RBBP9 inhibitor: human RBBP9 inhibitors, primary screen, biochemical, fluorescence polarization, FP-Rh probe, HTS. recombinant RBBP9. actives 0.2% (n = 220,000). inhibition, % at 7.94 µM. AID 1515, 2009;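 active = inhibition above the campaign mean of all tested compounds plus 3 SD, cut at about 14% in these data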;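 note: plate controls were DMSO wells with RBBP9 for no effect and wells lacking RBBP9 protein for full effect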
Target sequence (O75884 whole entry, looked up): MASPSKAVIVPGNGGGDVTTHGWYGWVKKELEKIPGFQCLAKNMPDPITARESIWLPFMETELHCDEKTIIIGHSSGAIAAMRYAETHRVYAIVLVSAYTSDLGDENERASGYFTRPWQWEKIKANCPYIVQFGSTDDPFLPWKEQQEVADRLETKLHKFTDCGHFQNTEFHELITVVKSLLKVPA
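System: RBBP9 protein / Quantity: 2.5 µM RBBP9 dispensing solution, before mixing / Also added: Serine-hydrolase probe FP-Rh, 375 nM pre-mixing / Dosing: 7.94 µM single dose, 0.794% DMSO / Timing: enzyme-compound preincubation 30 min, then probe labeling 45 min, 25 °C / Signal: FP readout at 525/598 nm / Controls: DMSO-treated enzyme wells and wells lacking RBBP9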
MBD2 inh: inhibitors of MBD2 binding to methylated DNA, primary screen, biochemical, TR-FRET, DNA-binding domain, human; MBD2 binding to methylated oligonucleotide; inhibition, % at 4.4 µM; actives 0.31% (n = 370,000); in the data active = inhibition above about 13%
Target sequence (Q9UBB5 whole entry, looked up, the tested form may be a part): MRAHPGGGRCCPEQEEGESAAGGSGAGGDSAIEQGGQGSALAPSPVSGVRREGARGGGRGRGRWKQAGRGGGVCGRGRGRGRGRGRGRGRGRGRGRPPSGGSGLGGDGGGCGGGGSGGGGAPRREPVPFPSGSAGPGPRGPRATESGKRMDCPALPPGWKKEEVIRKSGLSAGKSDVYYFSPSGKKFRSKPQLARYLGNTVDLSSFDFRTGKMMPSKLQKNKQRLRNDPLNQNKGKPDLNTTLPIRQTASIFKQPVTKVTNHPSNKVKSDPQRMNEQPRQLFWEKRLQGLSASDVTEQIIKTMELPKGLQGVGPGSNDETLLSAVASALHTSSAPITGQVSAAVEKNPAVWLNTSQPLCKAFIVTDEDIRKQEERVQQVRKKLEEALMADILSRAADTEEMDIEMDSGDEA
LEDGF integ inh: blockers of LEDGF/p75-dependent integrase strand transfer – biochemical, TR-FRET, high throughput, primary screen; TR-FRET IN-LEDGF/p75 DNA integration, Eu/Cy5; inhibition, % at 3.7 µM; actives 0.64% (n = 370,000); AID 743269, 2014;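 active = inhibition above the screen-wide mean plus 3 SD, cut at about 13% in these data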;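 note: signal is the Cy5 over europium emission ratio at 671 and 618 nm; 0% = plate median of compound wells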
ABHD5-PLIN5 inh: ABHD5-PLIN5 interaction inhibitors, primary screen, cell lysate, split luciferase complementation, luminescence | inhibition, % at 4 µM | Split G. princeps luciferase complementation, 4 h | Perilipin-5 (Homo sapiens) + 1-acylglycerol-3-phosphate O-acyltransferase ABHD5 (Homo … | actives 0.78% (n = 360,000);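 active = inhibition above the mean inhibition across every tested compound plus 3 SD, cut at about 22% in these data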;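 note: 0% = DMSO only wells and the 100% control is not disclosed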
The depositor's hits bear a star; x = no result given. Rows were chosen to be rich in hits. Some 3.1% of all compounds tested hit in one or more screens of this group.

SMILES | PRMT1 inh | UHRF1 MBD2 ctr | RBBP9 inhibitor | MBD2 inh | LEDGF integ inh | ABHD5-PLIN5 inh
CCn1c(SCC(=O)N2CCCc3ccccc32)nnc1-c1cccs1 | 5 | 21* | -7 | 8 | 3 | 2
Cc1ccccc1C(=O)NNC(=S)NC(=O)c1ccc(Cl)cc1Cl | 8 | -9 | 4 | -5 | 1 | -14
CC(C)CCNC(=O)C1CCN(c2cncnc2)CC1 | 2 | 0 | x | -5 | -3 | x
COc1ccc(C(=O)Oc2ccc3oc(=O)sc3c2)cc1 | 76* | 4 | -20 | 0 | -5 | 23*
COC(=O)[C@@]1(Cc2ccc(F)cc2)[C@H]2c3cc(C(=O)N(C)C)n(CCF)c3C[C@H]2CN1C(=O)c1ccccc1 | -2 | -3 | x | -4 | -3 | 1
COc1ccc(-c2nc3ccc(C)cn3c2Cc2ccsc2)cc1OC | 0 | 22* | x | 10 | -3 | -5
COC(=O)Oc1nsnc1N1CCOCC1 | 81* | 8 | -7 | -2 | 3 | -19
Cc1c(C(=O)OCC(=O)NCCc2ccc(S(N)(=O)=O)cc2)oc2ccccc12 | 1 | 37* | x | 3 | -1 | -2
O=C(Nc1nc2ncccn2c1-c1ccc(F)cc1)c1ccc(F)cc1 | -12 | -2 | x | -2 | 5 | x
COC(=O)[C@]12CCCCC=C1N(Cc1ccc(OC)cc1)C(=O)[C@@H]2CC(=O)NCc1ccc(OC)c(OC)c1 | -6 | -1 | x | 1 | 7 | x
C[C@H](NC(=O)[C@@H]1Cc2ccccc2CN1C(=O)OC(C)(C)C)C(=O)NCc1ccco1 | 5 | 1 | x | -2 | -4 | 22*
O=C(O)CN1C(=O)/C(=C\c2cccc(OCc3ccccc3)c2)SC1=S | 30* | -7 | x | -2 | 4 | -11
O=C(CSC1CS(=O)(=O)c2cc([N+](=O)[O-])ccc21)NNC(=O)c1ccc(Cl)cc1 (configuration not stated) | 23* | 1 | 12 | -5 | -3 | 2
Cc1c[nH]c2cccc(-c3ccc4c(c3)OCO4)c12 | -1 | -2 | x | -5 | 0 | x
CCN(Cc1cn(Cc2ccc(C)cc2)nn1)S(=O)(=O)c1ccccc1Br | 0 | 1 | x | -2 | 1 | x
C=CCN1C(C(=O)OC)CN(Cc2cn(CCC3OCCO3)nn2)CCS1(=O)=O (configuration not stated) | 0 | 19 | x | 10 | 0 | x
COc1cc(-c2nnc(NC(=O)c3ccc(S(=O)(=O)N4CCOCC4)cc3)o2)cc(OC)c1OC | 1 | 82* | -3 | -3 | -2 | x
CCC(=O)N(CCC(Cc1ccccc1)c1ccc2c(c1)OCO2)Cc1ccccc1F (configuration not stated) | 3 | 25* | -3 | 3 | 1 | -8
COC(=O)C1=C(C)N(Cc2ccc(C(F)(F)F)cc2)C(=NCc2ccccc2)NC1c1cccc(Cl)c1 (configuration not stated) | -4 | 3 | x | 1 | -2 | x
CCCCCCCCN1C(=O)[C@@H](CC(=O)NCCC(C)C)C[C@@]2(C(=O)OC)C1=C[C@H](COCc1ccccc1)O[C@@H]2C | -1 | -1 | x | 1 | 0 | x
COc1ccccc1Sc1nc(-c2ccccc2)ncc1OC | -4 | 48* | -8 | -3 | 4 | -9
CC(Sc1ccccc1)C(=O)Nc1cccc(N(C)S(C)(=O)=O)c1 (configuration not stated) | -1 | 23* | -4 | -5 | -1 | 4
N#Cc1ccc(C(=O)Oc2coc(CSc3ncccn3)cc2=O)cc1 | 16 | -2 | x | 3 | 2 | x
O=C(COC(=O)c1cc(F)cc(F)c1)NCCCc1ccccc1 | -1 | 85* | x | 7 | 1 | 5
CC(C)(C)c1ccc(-c2nnc(SCC(=O)Nc3ccc(S(=O)(=O)Nc4nccs4)cc3)n2-c2ccc(Cl)cc2)cc1 | 3 | -1 | x | -4 | 4 | x
SMILES | PRMT1 inh | UHRF1 MBD2 ctr | RBBP9 inhibitor | MBD2 inh | LEDGF integ inh | ABHD5-PLIN5 inh
c1cc(CNCC2CCCO2)ccn1 (configuration not stated) | -1 | 4 | 0 | 2 | 2 | 1
COC(=O)[C@]12C[C@H](CC(=O)N3CCCC3)C(=O)N(Cc3ccc(Cl)cc3Cl)C1=C[C@H](COCc1ccccc1)O[C@@H]2C | 6 | 0 | x | 1 | -3 | x
CCCCNC(=O)Oc1c(Br)cc2sc(=O)oc2c1Br | x | x | 21* | x | x | x
COc1ccc(-n2c(C)cc(C(=O)CCl)c2C)cc1 | 2 | 24* | -7 | 3 | 2 | 11
Cc1ccc(C2CC(=O)C=C(NCc3ccccc3)C2)cc1 (configuration not stated) | -1 | 36* | -7 | -4 | 0 | 5
O=C(CCS(=O)(=O)Cc1ccccc1)Nc1nc2c(s1)CCCC2 | 2 | 1 | -1 | 1 | 33* | -6
O=C(O)c1ccc(-c2nc(-c3ccc(Cl)cc3Cl)cs2)cc1 | -3 | -6 | -4 | -5 | 4 | 10
CCOc1ccc(N=c2scc(-c3ccccc3)n2CCO)cc1 | 13 | 1 | -3 | 4 | 0 | -7
CSc1ccc(CN(C)CC(=O)Nc2cccc(Br)c2)cc1 | 2 | 3 | 2 | -2 | -3 | -4
O=C(NC1CCCCC1)C(c1ccc2ncccc2c1)N(Cc1ccc2c(c1)OCO2)C(=O)c1cccs1 (configuration not stated) | 0 | -3 | -7 | -2 | -1 | -12
Cn1c2ccccc2c2cc(/C=N/NC(=O)c3cc(O)ccc3O)ccc21 | 19 | 11 | x | 6 | 42* | -6
O=C(c1ccc(C(F)(F)F)cc1)N1CCC(=O)N(C(COCc2ccccc2)Cc2ccccc2)CC1 (configuration not stated) | -1 | 40* | -5 | -4 | -2 | 4
CCOc1cc(C2CC(=O)N3CN(C4CCCCC4)CSC3=C2C#N)ccc1O (configuration not stated) | 32* | -8 | 9 | -6 | 1 | -15
CS(=O)(=O)N[C@@H]1C[C@@H]2O[C@@H](CO)CC[C@@H]2O[C@@H]1CCc1ccc(-c2ccccc2F)cc1 | -2 | 4 | x | -2 | -3 | x
Oc1c(Br)cc(Br)cc1/C=N/Nc1ccc(Cl)nn1 | -3 | -5 | x | 2 | 1 | -6
COc1ccccc1OCc1ccc(C(=O)N(C)c2ccccc2)o1 | 4 | 25* | x | 4 | 2 | 8
